The values below come from article PMC6605687 (The Journal of General Physiology, 2019).

Holding throughout (type): cell-based
For experiment [1], the target named is T1, rat P2X2 receptor (rP2X2R) WT (Rattus norvegicus, UniProt P49653).
T1 sequence (P49653 1-472): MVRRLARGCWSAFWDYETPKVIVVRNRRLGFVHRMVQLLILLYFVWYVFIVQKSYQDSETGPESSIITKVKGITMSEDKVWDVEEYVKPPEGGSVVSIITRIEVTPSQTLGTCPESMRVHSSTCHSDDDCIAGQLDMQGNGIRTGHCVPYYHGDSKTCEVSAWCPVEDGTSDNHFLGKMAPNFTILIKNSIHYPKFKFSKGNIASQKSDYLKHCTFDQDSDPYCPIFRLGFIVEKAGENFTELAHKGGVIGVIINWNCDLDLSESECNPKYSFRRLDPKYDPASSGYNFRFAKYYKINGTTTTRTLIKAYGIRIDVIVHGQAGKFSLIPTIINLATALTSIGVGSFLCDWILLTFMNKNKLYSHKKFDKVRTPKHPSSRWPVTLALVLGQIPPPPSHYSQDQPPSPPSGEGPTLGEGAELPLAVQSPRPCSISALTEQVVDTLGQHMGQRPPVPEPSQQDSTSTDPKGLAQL
A digest of the protocol: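 Collagenase-digested Xenopus oocytes were injected with WT rP2X2 mRNA (30 ng) and kept in L-15 at 18°C. Two-electrode voltage clamp was done 1–2 days later at −40 mV in ND96 (pH 7.4). Agonists were freshly dissolved in ND96 at pH 7.4. Responses were normalised to 1 mM ATP current in the same cell, and Hill fits gave EC50 and nH. Relative efficacy is the agonist maximal current versus 1 mM ATP. Results are mean ± SEM, compared by one-way ANOVA with Dunnett's test.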

Experiment [2] deals with T2, rP2X2 Val96Vah (Rattus norvegicus, UniProt P49653).
T2 sequence (P49653 1-472): T1 sequence (P49653 1-472)
Description: Two-electrode voltage clamp, oocytes expressing rP2X2 Val96Vah. A digest of the protocol: (§1)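 The backbone ester was introduced by nonsense suppression. TAG-mutant rP2X2 mRNA was co-injected into Xenopus oocytes with tRNA enzymatically aminoacylated with 2-hydroxyisovaleric acid. Uncharged tRNA co-injection served as the negative control. After incubation at 18°C, two-electrode voltage clamp was done at −40 mV in ND96 (pH 7.4). ATP concentration-response data were normalised and Hill-fitted for EC50 and nH, given as mean ± SEM.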

Experiment [3] concerns the target T3, rP2X2 Ile185Vah (Rattus norvegicus, UniProt P49653).
T3 sequence (P49653 1-472): T1 sequence (P49653 1-472)
Description: Two-electrode voltage clamp, oocytes expressing rP2X2 Ile185Vah. The essentials: as §1

On to `Nc1ncnc2c1ncn2[C@@H]1O[C@H](COP(=O)(O)OP(=O)(O)OP(=O)(O)O)[C@@H](O)[C@H]1O` [ATP, Adenosine 5′-triphosphate], for which the EC50 in experiment [1] was 32 ± 4 µM; in experiment [2], 27 ± 2 µM; in experiment [3] (Ile185Vah, mean ± SEM) it was 460 ± 20 µM. Moreover, in experiment [2] (Val96Vah compared with WT), the “Effect of Vah incorporation on EC50 (in words)” value is recorded as “did not affect the ATP EC50”. Also, in experiment [3] (Ile185Vah compared with Ile185Val), the “Fold increase in EC50 (decrease in sensitivity), Ile185Vah versus Ile185Val” value came out at 20 fold.
